Measurements published in publication PMC9978883 (Molecular Cancer Therapeutics, 2023).

How the values were obtained:
LNCaP = test: Cell proliferation; assay type: cell-based; details: Homo sapiens, 72 h, read-out: Growth inhibitory IC50, LNCaP
PC3 = test: Cell proliferation; assay type: cell-based; details: Homo sapiens, PC-3, 72 h, read-out: Growth inhibitory IC50, PC3
DU145 = test: Cell proliferation; assay type: cell-based; details: Homo sapiens, DU-145, 72 h, read-out: Growth inhibitory IC50, DU145
VCaP = test: Cell proliferation; assay type: cell-based, human; details: for IC50: Homo sapiens, VCaP, 72 h, read-out: Growth inhibitory IC50, VCaP
WPMY = test: Cell proliferation; assay type: cell-based; details: Homo sapiens, 72 h, read-out: Growth inhibitory IC50, WPMY
STAT3 = STAT3 (Homo sapiens, UniProt P40763); test: Surface plasmon resonance, STAT3; assay type: binding
AIF mRNA = test: RT-qPCR for AIF mRNA on VCaP cells; assay type: cell-based, human; details: 2 or 5 μmol/L, 12 or 24 hours
VCaP cells [1] = test: Cell-cycle determination by flow cytometry; assay type: cell-based, human; details: 5, 10, or 20 μmol/L, 24 hours
cleaved PARP1 = test: Western blotting for cleaved PARP1 in VCaP cells; assay type: cell-based, human
[2] = target: T1, interaction between ERG and PARP1 (Homo sapiens, UniProt P11308); assay type: cell-based; details: 0.5 or 1 μmol/L, 2 hours, DU145-ERG
T1 sequence (P11308 1-479): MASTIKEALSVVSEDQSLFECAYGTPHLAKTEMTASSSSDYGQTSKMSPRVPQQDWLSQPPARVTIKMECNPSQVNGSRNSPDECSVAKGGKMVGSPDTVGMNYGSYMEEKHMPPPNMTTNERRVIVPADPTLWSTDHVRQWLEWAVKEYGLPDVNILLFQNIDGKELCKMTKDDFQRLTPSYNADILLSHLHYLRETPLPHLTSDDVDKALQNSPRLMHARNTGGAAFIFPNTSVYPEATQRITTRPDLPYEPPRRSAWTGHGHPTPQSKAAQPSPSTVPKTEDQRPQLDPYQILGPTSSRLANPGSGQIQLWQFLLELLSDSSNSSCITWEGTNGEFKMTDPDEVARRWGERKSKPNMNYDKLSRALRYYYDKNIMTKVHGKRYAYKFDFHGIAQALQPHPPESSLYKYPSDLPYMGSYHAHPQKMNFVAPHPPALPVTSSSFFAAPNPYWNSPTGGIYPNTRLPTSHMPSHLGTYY

DU145 vector = test: Cell proliferation on DU145 vector control cells; assay type: cell-based; details: Homo sapiens, DU-145, read-out: IC50, DU145 vector
ERG = target: T2, ERG (Homo sapiens, UniProt P11308); test: Surface plasmon resonance, ERG; assay type: binding; details: SPR
T2 sequence (P11308 1-479): T1 sequence (P11308 1-479)

VCaP cells [3] = test: Cell necrosis and apoptosis, PI/Hoechst 33342 flow cytometry; assay type: cell-based, human
AIF = AIF Western blot in VCaP cells; assay type: cell-based, human
VCaP xenograft tumors = test: VCaP xenograft in male SCID mice; assay type: in vivo
Outline: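 Male SCID mice were implanted subcutaneously on the left abdomen with 4 × 10^6 VCaP cells. At about 100 mm3, mice were randomised, six per group. Dosing was 75 mg/kg i.p. once daily or 37.5 mg/kg by gavage twice daily; controls got solvent i.p. Plasma ALT and AST were measured by kit every 7 days. Endpoint was tumour volume >2 cm3. Data are mean ± SD, Dunnett test versus control.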

γ-H2A.X = γ-H2A.X Western blotting in VCaP cells; assay type: cell-based, human
ALDH1 = target: T3, ALDH1 (Homo sapiens, UniProt P00352); test: Surface plasmon resonance, ALDH1; assay type: binding
T3 sequence (P00352 1-501): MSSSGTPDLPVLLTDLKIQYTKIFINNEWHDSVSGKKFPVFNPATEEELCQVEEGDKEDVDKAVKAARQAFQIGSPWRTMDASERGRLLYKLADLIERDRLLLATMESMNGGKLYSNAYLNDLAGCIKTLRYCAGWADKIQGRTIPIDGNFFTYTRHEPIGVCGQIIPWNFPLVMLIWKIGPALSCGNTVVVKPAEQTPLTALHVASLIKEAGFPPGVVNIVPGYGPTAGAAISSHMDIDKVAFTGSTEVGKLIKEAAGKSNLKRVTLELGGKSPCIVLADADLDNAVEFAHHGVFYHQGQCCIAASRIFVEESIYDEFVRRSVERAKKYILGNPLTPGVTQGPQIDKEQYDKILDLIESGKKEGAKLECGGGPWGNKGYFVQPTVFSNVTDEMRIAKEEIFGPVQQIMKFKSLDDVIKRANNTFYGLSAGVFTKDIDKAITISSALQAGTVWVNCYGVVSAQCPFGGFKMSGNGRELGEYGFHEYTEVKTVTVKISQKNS

[4] = NFZ-treated groups, every 7 days

Sequence of STAT3 (P40763 whole entry): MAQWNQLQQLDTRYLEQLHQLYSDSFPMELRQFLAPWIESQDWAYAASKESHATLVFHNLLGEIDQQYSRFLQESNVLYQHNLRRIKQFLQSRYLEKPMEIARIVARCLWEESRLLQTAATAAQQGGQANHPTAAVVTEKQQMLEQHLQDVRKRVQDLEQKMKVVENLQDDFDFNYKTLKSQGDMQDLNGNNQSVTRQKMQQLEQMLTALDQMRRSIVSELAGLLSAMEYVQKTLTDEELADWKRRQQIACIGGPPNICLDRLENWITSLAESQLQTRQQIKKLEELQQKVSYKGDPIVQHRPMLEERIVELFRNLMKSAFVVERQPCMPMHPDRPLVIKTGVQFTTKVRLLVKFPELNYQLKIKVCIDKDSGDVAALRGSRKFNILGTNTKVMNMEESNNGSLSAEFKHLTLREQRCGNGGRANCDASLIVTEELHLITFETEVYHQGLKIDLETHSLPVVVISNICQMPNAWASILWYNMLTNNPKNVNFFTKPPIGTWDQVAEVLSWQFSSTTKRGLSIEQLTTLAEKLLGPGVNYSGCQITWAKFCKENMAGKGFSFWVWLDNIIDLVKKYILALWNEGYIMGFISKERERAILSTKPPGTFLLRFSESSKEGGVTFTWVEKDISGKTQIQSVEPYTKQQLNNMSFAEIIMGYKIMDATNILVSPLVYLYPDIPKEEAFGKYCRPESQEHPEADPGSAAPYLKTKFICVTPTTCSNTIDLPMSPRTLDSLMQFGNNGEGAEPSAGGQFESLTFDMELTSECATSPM

Compound | IC50 (LNCaP) | IC50 (PC3) | IC50 (DU145) | IC50 (VCaP) | IC50 (WPMY) | also measured
O=C(N/N=C/c1ccc([N+](=O)[O-])o1)c1ccc(O)cc1 [NFZ, Nifuroxazide] | 13.4 ± 2.66 µM | 3.62 ± 0.51 µM | 5.12 ± 0.63 µM | 2.65 ± 0.08 µM | 4.53 ± 0.12 µM | Kd (STAT3): 22.8 µM; Binding pattern with STAT3 (STAT3; SPR): fast binding/fast dissociation; AIF mRNA expression (AIF mRNA): increased the expression of AIF; Proportion of cells in the G1–G0 phase (VCaP cells [1]): increased with the increasing NFZ concentrations; Reduction of NFZ inhibition on DU145-ERG by addition of olaparib (DU145-ERG; 10 μmol/L OLP): at least 10 fold; Difference in IC50 between DU145-ERG and DU145 vector (DU145-ERG; p < 0.0001): at least sevenfold; PARP1 cleavage (cleaved PARP1; 2 or 5 μmol/L, VCaP): increased PARP1 cleavage; Amount of PARP1 bound to ERG [2]: reduced the amount of PARP1 bound to ERG; IC50 (DU145 vector): 7.68 ± 0.211 µM; Binding pattern with ERG (ERG): fast binding and fast dissociation; Dead cells along the PI axis (Q1 and Q2) (VCaP cells [3]; 5, 10, or 20 μmol/L, VCaP): significantly higher than that in the DMSO group; AIF protein (AIF; 2 or 5 μmol/L, within 30 minutes, VCaP): rapidly released AIF; Plasma ALT (VCaP xenograft tumors; [4]): fluctuated within a normal range; Plasma AST (VCaP xenograft tumors; [4]): fluctuated within a normal range; Weight loss of mice (VCaP xenograft tumors; NFZ-treated versus vehicle): significantly less than that of mice treated with vehicle; Toxicity by observation (VCaP xenograft tumors; gavage or i.p.): did not show obvious toxicity; γ-H2A.X expression (γ-H2A.X; 2 or 5 μmol/L, different times, VCaP): increased; Kd (ALDH1): 22.2 µM; Binding pattern with ALDH1 (ALDH1; SPR): fast binding/fast dissociation
O=C(N/N=C/c1ccc([N+](=O)[O-])o1)c1cc([N+](=O)[O-])cc([N+](=O)[O-])c1O [Nifursol] | > 30 µM | > 30 µM | > 30 µM | > 30 µM | > 30 µM | 
O=C(c1cc(Cc2n[nH]c(=O)c3ccccc23)ccc1F)N1CCN(C(=O)C2CC2)CC1 [Olaparib, olaparib] |  |  |  |  |  | Effect of olaparib on NFZ-induced PARP1 cleavage (cleaved PARP1; 10 μmol/L OLP with NFZ): not altered; Effect of olaparib on NFZ-induced necrotic cells (Q1 and Q2) (VCaP cells [3]; olaparib and NFZ combination group versus NFZ): reduced the number of necrotic cells; Effect of olaparib on NFZ-induced AIF release (AIF; 10 μmol/L olaparib with NFZ): reduced; Effect of olaparib on NFZ-mediated growth inhibition (VCaP; 5 μmol/L NFZ with 20 μmol/L olaparib): completely abrogated the inhibitory effects of NFZ; Effect of olaparib on NFZ-mediated growth inhibition (VCaP; 5 μmol/L NFZ with 0.5, 1.0, or 20 μmol/L OLP): blocked NFZ-mediated growth inhibition; Effect of olaparib on NFZ-induced γ-H2A.X (γ-H2A.X; 10 μmol/L OLP with NFZ): counteracted this effect of NFZ

More lines, main results first:

IC50 (LNCaP) | IC50 (PC3) | IC50 (DU145) | IC50 (VCaP) | Compound | IC50 (WPMY) | also measured
0.23 ± 0.08 µM | 0.29 ± 0.07 µM | 0.16 ± 0.05 µM | 0.23 ± 0.05 µM | CC(=O)c1cc2c(o1)C(=O)c1ccccc1C2=O [Napabucasin] | 0.25 ± 0.01 µM | 
> 30 µM | 3.87 ± 0.35 µM | 27.7 ± 1.11 µM | 13.9 ± 1.12 µM | CSCC1CN(/N=C/c2ccc([N+](=O)[O-])o2)C(=O)O1 (stereo not shown) [Nifuratel] | 26.6 ± 0.13 µM | 
33 ± 3.11 µM | 27 ± 2 µM | 22.6 ± 2.93 µM | > 30 µM | CCN(CC)C(=S)SSC(=S)N(CC)CC [Disulfiram] | 23.3 ± 0.49 µM | 
> 30 µM | > 30 µM | > 30 µM | > 30 µM | CC1CS(=O)(=O)CCN1/N=C/c1ccc([N+](=O)[O-])o1 (stereo not shown) [Nifurtimox] | > 30 µM | 
